Test results reported in ChEMBL document CHEMBL3351553 (J Med Chem, 2014).
≈ marks a conversion by molar mass, not a printed value.

Experiments:
Staphylococcus aureus = assay: Antimicrobial activity against Staphylococcus aureus UAMS1 incubated for 16 hrs by CLSI based method; assay type: functional; details: UAMS1, 16 h
[1] = Inhibition of Staphylococcus aureus topoisomerase 4 assessed as reduction in decatenation of kDNA at 100 to 500 uM by gel electrophoresis method
Method in brief: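 Compounds were in DMSO, with water or DMSO as vehicle controls. Reactions were stopped with STEB plus chloroform:isoamyl alcohol and run on 1% agarose TAE gels stained with ethidium bromide. IC50 was taken from densitometry against reactions with and without enzyme.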

DNA gyrase = DNA gyrase (Staphylococcus aureus, UniProt P0A0K8+P20831); assay: Inhibition of Staphylococcus aureus DNA gyrase assessed as reduction in enzyme-catalyzed supercoiling of relaxed circular pBR322 DNA by agarose gel electrophoresis; assay type: protein-complex assay
Chain of DNA gyrase (P0A0K8 whole entry): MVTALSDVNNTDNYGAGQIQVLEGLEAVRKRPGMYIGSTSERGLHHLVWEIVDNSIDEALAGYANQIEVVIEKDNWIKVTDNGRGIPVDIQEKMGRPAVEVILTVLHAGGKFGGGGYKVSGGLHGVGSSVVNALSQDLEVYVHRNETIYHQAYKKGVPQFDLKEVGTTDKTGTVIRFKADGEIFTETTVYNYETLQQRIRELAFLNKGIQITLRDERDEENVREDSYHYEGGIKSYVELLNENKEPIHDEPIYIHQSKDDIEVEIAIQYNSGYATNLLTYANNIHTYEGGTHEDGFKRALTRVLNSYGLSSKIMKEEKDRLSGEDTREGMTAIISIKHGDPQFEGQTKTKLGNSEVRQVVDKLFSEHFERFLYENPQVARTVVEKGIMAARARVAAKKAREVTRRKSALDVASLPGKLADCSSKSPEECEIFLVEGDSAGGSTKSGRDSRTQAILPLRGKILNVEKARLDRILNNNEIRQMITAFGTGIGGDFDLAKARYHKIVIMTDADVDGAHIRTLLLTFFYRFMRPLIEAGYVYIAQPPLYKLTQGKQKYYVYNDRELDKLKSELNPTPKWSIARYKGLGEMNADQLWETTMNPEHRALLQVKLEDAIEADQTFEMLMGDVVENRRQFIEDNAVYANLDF
Chain of DNA gyrase (P20831 whole entry): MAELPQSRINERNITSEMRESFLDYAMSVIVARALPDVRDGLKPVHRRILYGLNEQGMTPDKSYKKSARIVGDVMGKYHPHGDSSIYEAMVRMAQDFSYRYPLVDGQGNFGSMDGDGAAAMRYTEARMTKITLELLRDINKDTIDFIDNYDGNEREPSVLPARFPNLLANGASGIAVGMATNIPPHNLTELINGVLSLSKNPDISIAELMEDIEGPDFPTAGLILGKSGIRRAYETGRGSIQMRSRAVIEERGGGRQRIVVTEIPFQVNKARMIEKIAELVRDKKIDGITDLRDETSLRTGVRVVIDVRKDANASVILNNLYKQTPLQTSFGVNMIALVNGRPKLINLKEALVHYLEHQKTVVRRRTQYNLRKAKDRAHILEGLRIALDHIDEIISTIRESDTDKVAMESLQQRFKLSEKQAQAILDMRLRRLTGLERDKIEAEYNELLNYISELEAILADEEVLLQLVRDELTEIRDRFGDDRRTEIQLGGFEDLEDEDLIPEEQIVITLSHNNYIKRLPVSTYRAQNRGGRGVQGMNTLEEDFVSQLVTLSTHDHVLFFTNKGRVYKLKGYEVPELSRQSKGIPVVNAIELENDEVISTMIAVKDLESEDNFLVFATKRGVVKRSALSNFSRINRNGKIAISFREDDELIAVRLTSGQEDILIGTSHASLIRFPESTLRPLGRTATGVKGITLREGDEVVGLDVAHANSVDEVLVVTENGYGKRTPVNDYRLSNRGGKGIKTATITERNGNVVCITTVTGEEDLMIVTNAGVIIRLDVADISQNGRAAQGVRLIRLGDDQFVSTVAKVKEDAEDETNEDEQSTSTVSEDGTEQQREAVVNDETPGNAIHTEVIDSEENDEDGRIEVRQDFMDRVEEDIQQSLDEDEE
Method in brief: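 Recombinant S. aureus gyrase kit, 0.5 U enzyme, relaxed pBR322 (250 ng/μL) in 40 mM HEPES·KOH pH 7.6, 10 mM Mg acetate, 10 mM DTT, 2 mM ATP, 500 mM K glutamate, 0.5 mg/mL albumin; 37 °C, 30 min.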

Compound	MIC (Staphylococcus aureus) [µg/mL]	IC50 [1] [µM]	IC50 (DNA gyrase) [µM]
COC(=O)C(C)(C)c1ccc(C(O)CCCN2CCC(C(O)(c3ccccc3)c3ccccc3)CC2)cc1 (stereo not drawn)	> 256	> 333	> 500
O=C(O)c1ccc(CN2CCC(C(O)(c3ccccc3)c3ccccc3)CC2)cc1	> 256		
CC(C)(C(=O)O)c1ccc(C(O)CCCN2CCC(C(O)(c3ccccc3)c3ccccc3)CC2)cc1 (stereo not drawn) [FEXOFENADINE]	> 256	> 333	> 500
COc1cccc(CN2CCC(C(O)(c3ccccc3)c3ccccc3)CC2)c1	128 (≈ 330 µM)		
CC(C)(C)c1ccc(C(O)CCCN2CCC(Cc3ccccc3)CC2)cc1 (stereo not drawn)	> 256		> 333
COc1ccc(C(O)CCCN2CCC(C(O)(c3ccccc3)c3ccccc3)CC2)cc1 (stereo not drawn)	> 256	> 333	> 500
Cc1ccc(CN2CCC(C(O)(c3ccccc3)c3ccccc3)CC2)cc1	128 (≈ 345 µM)		
OC(c1ccccc1)(c1ccccc1)C1CCN(Cc2ccccc2F)CC1	> 256		
CC(C)(C)c1ccc(C(O)CCCN2CCC(C(O)c3ccccc3)CC2)cc1 (stereo not drawn)	> 256		> 333
COC(=O)c1cccc(CN2CCC(C(O)(c3ccccc3)c3ccccc3)CC2)c1	> 256		
OC(c1ccccc1)(c1ccccc1)C1CCN(Cc2ccc(-c3ccsc3)cc2)CC1	16 (≈ 36.4 µM)		
CC(C)(C)c1ccc(C(=O)N2CCC(C(O)(c3ccccc3)c3ccccc3)CC2)cc1	> 256	> 333	93
Nc1ccc(CCN2CCC(C(O)(c3ccccc3)c3ccccc3)CC2)cc1	> 256	> 333	93
COC(=O)c1ccc(CN2CCC(C(O)(c3ccccc3)c3ccccc3)CC2)cc1	> 256		
OC(CCCN1CCC(C(O)(c2ccccc2)c2ccccc2)CC1)c1ccc(F)cc1 (stereo not drawn)	128 (≈ 295 µM)	> 333	> 500
CC(C)(C)c1ccc(C(O)CCN2CCC(C(O)(c3ccccc3)c3ccccc3)CC2)cc1 (stereo not drawn)	8 (≈ 17.5 µM)	333	133
OC(c1ccccc1)(c1ccccc1)C1CCN(Cc2cccc(C(F)(F)F)c2)CC1	> 256		
OC(c1ccccc1)(c1ccccc1)C1CCN(Cc2cccc(-c3ccccc3)c2)CC1	64 (≈ 148 µM)		
CC(C)(C)c1ccc(C(N)CCCN2CCC(C(O)(c3ccccc3)c3ccccc3)CC2)cc1 (stereo not drawn)	16 (≈ 34 µM)	> 333	
CC(C)(C)c1ccc([C@H](O)CCCN2CCC(C(O)(c3ccccc3)c3ccccc3)CC2)cc1 [R-TERFENADINE]		110	
OC(CCCN1CCC(C(O)(c2ccccc2)c2ccccc2)CC1)c1ccccc1 (stereo not drawn)	> 256	> 333	> 500
COc1ccc(CN2CCC(C(O)(c3ccccc3)c3ccccc3)CC2)cc1	128 (≈ 330 µM)		

Compound	MIC (Staphylococcus aureus) [µg/mL]	IC50 [1] [µM]	IC50 (DNA gyrase) [µM]
CC(C)c1ccc(CN2CCC(C(O)(c3ccccc3)c3ccccc3)CC2)cc1	32 (≈ 80.1 µM)		
CC(C)(C)c1ccc(CCN2CCC(C(O)(c3ccccc3)c3ccccc3)CC2)cn1	64 (≈ 149 µM)		> 333
OC(c1ccccc1)(c1ccccc1)C1CCN(Cc2cccc(F)c2)CC1	128 (≈ 341 µM)		
CC(C)(C)c1ccc(C(O)CCCN2CCC(C(c3ccccc3)c3ccccc3)CC2)cc1 (stereo not drawn)	8 (≈ 17.6 µM)		
OC(c1ccccc1)(c1ccccc1)C1CCN(Cc2ccc(F)cc2)CC1	> 256		
OC(c1ccccc1)(c1ccccc1)C1CCN(CCc2ccc(C(F)(F)F)cc2)CC1	16 (≈ 36.4 µM)	> 333	17
Cc1ccccc1CN1CCC(C(O)(c2ccccc2)c2ccccc2)CC1	128 (≈ 345 µM)		
CC(C)(C)c1ccc([C@@H](O)CCCN2CCC(C(O)(c3ccccc3)c3ccccc3)CC2)cc1		100	
OC(c1ccccc1)(c1ccccc1)C1CCN(Cc2ccc(-c3ccoc3)cc2)CC1	32 (≈ 75.6 µM)		
Cc1ccc(C(O)CCCN2CCC(C(O)(c3ccccc3)c3ccccc3)CC2)cc1 (stereo not drawn)	128 (≈ 298 µM)	> 333	> 500
CC(C)(C)c1ccc(CN2CCC(C(O)(c3ccccc3)c3ccccc3)CC2)cc1		213	90
OC(c1ccccc1)(c1ccccc1)C1CCN(CCc2ccc(F)cc2)CC1	128 (≈ 329 µM)		> 333
OC(c1ccccc1)(c1ccccc1)C1CCN(Cc2ccccc2-c2ccccc2)CC1	> 256		
CC(C)c1ccc(C(O)CCCN2CCC(C(O)(c3ccccc3)c3ccccc3)CC2)cc1 (stereo not drawn)	32 (≈ 69.9 µM)	273	
OC(c1ccccc1)(c1ccccc1)C1CCN(Cc2ccc(-n3cccc3)cc2)CC1	32 (≈ 75.7 µM)		
CC(C)(C)c1ccc(C(=O)CCCN2CCC(C(O)(c3ccccc3)c3ccccc3)CC2)cc1 [TERFENADONE]	8 (≈ 17 µM)	110	
Oc1ccc(CN2CCC(C(O)(c3ccccc3)c3ccccc3)CC2)cc1	128 (≈ 343 µM)		
CN(C)c1ccc(CCN2CCC(C(O)(c3ccccc3)c3ccccc3)CC2)cc1	> 256		> 333
COc1ccc(CCN2CCC(C(O)(c3ccccc3)c3ccccc3)CC2)cc1	> 256		> 333
Oc1cccc(CN2CCC(C(O)(c3ccccc3)c3ccccc3)CC2)c1	> 256		
CC(C)(C)c1ccc(OCCCN2CCC(C(O)(c3ccccc3)c3ccccc3)CC2)cc1		> 333	100
N#Cc1cccc(CN2CCC(C(O)(c3ccccc3)c3ccccc3)CC2)c1	> 256		

Compound	MIC (Staphylococcus aureus) [µg/mL]	IC50 [1] [µM]	IC50 (DNA gyrase) [µM]
CC(C)(C)c1ccc(C(O)CN2CCC(C(O)(c3ccccc3)c3ccccc3)CC2)cc1 (stereo not drawn)	16 (≈ 36.1 µM)	100	
CC(C)(C)c1ccc(C(=O)CN2CCC(C(O)(c3ccccc3)c3ccccc3)CC2)cc1	> 256	247	
OC(c1ccccc1)(c1ccccc1)C1CCN(Cc2ccc(-c3ccco3)cc2)CC1	32 (≈ 75.6 µM)		
COc1ccccc1CN1CCC(C(O)(c2ccccc2)c2ccccc2)CC1	128 (≈ 330 µM)		
OC(c1ccccc1)(c1ccccc1)C1CCN(Cc2ccc(C(F)(F)F)cc2)CC1	> 256		
CC(C)(C)c1ccc(C(O)CCCN2CCN(C(c3ccccc3)c3ccccc3)CC2)cc1 (stereo not drawn) [TRENIZINE]	> 256		
OC(c1ccccc1)(c1ccccc1)C1CCN(Cc2ccccc2C(F)(F)F)CC1	> 256		
OC(c1ccccc1)(c1ccccc1)C1CCN(Cc2ccc(-c3cccs3)cc2)CC1	32 (≈ 72.8 µM)		
COC(=O)c1ccccc1CN1CCC(C(O)(c2ccccc2)c2ccccc2)CC1	> 256		
N#Cc1ccc(CN2CCC(C(O)(c3ccccc3)c3ccccc3)CC2)cc1	> 256		
CC(C)(C)c1ccc(C(O)CCCN2CCC(=C(c3ccccc3)c3ccccc3)CC2)cc1 (stereo not drawn)	> 256		
Oc1ccccc1CN1CCC(C(O)(c2ccccc2)c2ccccc2)CC1	64 (≈ 171 µM)		
O=C(O)c1cccc(CN2CCC(C(O)(c3ccccc3)c3ccccc3)CC2)c1	> 256		
CC(C)(C)c1ccccc1CCN1CCC(C(O)(c2ccccc2)c2ccccc2)CC1	16 (≈ 37.4 µM)		
CC1(c2ccc(CCN3CCC(C(O)(c4ccccc4)c4ccccc4)CC3)cc2)COC1	> 256		> 333
CC(C)(C)c1cccc(CN2CCC(C(O)(c3ccccc3)c3ccccc3)CC2)c1	32 (≈ 77.4 µM)		
Cc1cccc(CN2CCC(C(O)(c3ccccc3)c3ccccc3)CC2)c1	128 (≈ 345 µM)		
O=C(O)c1ccccc1CN1CCC(C(O)(c2ccccc2)c2ccccc2)CC1	> 256		
N#Cc1ccccc1CN1CCC(C(O)(c2ccccc2)c2ccccc2)CC1	> 256		
CC(C)(C)c1ccccc1CN1CCC(C(O)(c2ccccc2)c2ccccc2)CC1	> 256		
